Experimental data: PubChem BioAssay
Activity calls are given as the source filed them.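 Rule for the calls, unless noted: active = duplicate-averaged activation above buffer control mean plus 5 SD of those controls; inactive = the rest.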

System: not listed separately
Test: nonspecific flux increase, KCNQ1-free cells – parental CHO cells, counter-screen for KCNQ1 potentiator project (AID 493006)
Settings: parental CHO-K1 cells, FluxOR thallium flux, at 10 µM; active compounds read high
Summary of the method: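 Assay system: Untransfected host CHO-K1 cells with FluxOR thallium dye | Probe or stimulus: Potassium/thallium depolarization pulse | Schedule: Overnight 37 °C plating, 90 min RT dye, 20 min compound | Detection: Kinetic thallium-flux fluorescence | Read-out: Max-minus-min fluorescence over baseline, percent of buffer-to-R-L3 span | Benchmarks: Low control buffer, high control R-L3 activator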

Structure (SMILES) | outcome | activation
O=C(c1ccc(COc2c(F)c(F)cc(F)c2F)o1)N1CCN(c2ccc(Cl)cc2)CC1 | inactive | –
S=c1[nH]nc(-c2ccccc2)n1/N=C/c1ccc(-c2ccccc2Cl)o1 | inactive | –
CCc1ccc(C2c3[nH]c4ccccc4c3CCN2C(=O)CN2CCN(CC)CC2)cc1 (stereo not given) | inactive | –
O=[N+]([O-])c1ccc(C(O)C(CO)NC(=S)Nc2ccccc2)cc1 (stereo not given) | inactive | –
O=C(NC(=S)NC1CCCc2ccccc21)c1ccc(F)cc1 (stereo not given) | inactive | –
COc1cccc(CN2CCN(Cc3cc4ccccc4[nH]3)CC2CCO)c1 (stereo not given) | inactive | –
O=C(NC(=S)Nc1nc2c(ccc3ccccc32)s1)c1cccs1 | inactive | –
N=C1/C(=C\c2ccc(-c3cccc(Cl)c3)o2)C(=O)N=C2SC=C(c3ccccc3)N12 | inactive | –
Cc1ccc(-c2nn(-c3ccccc3)cc2/C=N/n2c(-c3cccs3)n[nH]c2=S)cc1 | inactive | –
CC(C)(C)c1ccc(CN2N=Nc3ccccc3S2(=O)=O)cc1 | inactive | –
Cc1cccc(-n2c(=S)[nH]c3c(oc4ccccc43)c2=O)c1 | – | 139% (active)
O=C(c1nnsc1S(=O)c1ccc(Cl)cc1)N1CCOCC1 (stereo not given) | inactive | –
O=C(NNc1c2ccccc2nc2ccccc12)c1ccccc1Cl | inactive | –
CN(C)CCCNc1cc(-c2ccccc2)nc2cc(-c3cccc(F)c3)nn12 | – | 180% (active)
COc1cccc(NC(=O)CSCc2cc(=O)n3ccsc3n2)c1 | inactive | –
Cc1ccc(/C=C2\SC(=S)N(NS(=O)(=O)c3ccc(C)cc3)C2=O)cc1 | inactive | –
COc1ccc(/C=C(\NC(=O)c2cccs2)C(=O)N2CCOCC2)cc1OC | – | 137% (active)
NC(=O)c1ccc(N2CCNC(=O)C2)c([N+](=O)[O-])c1 | inactive | –

Structure (SMILES) | outcome | activation
CCOC(=O)CS(=O)(=O)c1nc(-c2ccc(F)cc2)cc(C(F)(F)F)n1 | inactive | –
CCOc1ccccc1NC1=C(Cl)C(=O)N(c2ccccc2)C1=O | inactive | –
C/C(=N\OCC(=O)Nc1ccc(OC(F)(F)F)cc1)c1ccc2c(c1)OCCO2 | inactive | –
COc1ccc(OC)c(Nc2cc3ccccc3c(=O)[nH]2)c1 | inactive | –
CC1(c2ccc(OC(F)F)cc2)NC(=O)N(CC(=O)Nc2ccccc2)C1=O (stereo not given) | inactive | –
COCC(=O)Nc1nnc(SCC(=O)N2C(C)CCCC2C)s1 (stereo not given) | inactive | –
COc1ccc(C2c3ccc4ccccc4c3Oc3ncn(CCCO)c(=N)c32)cc1OC (stereo not given) | inactive | –
CCS(=O)(=O)N1Cc2ccccc2CC1C(=O)Nc1cccc(S(=O)(=O)N(C)C)c1 (stereo not given) | inactive | –
CCOC(=O)c1sc(NC(=O)c2ccccc2C(=O)O)c(C(=O)OCC)c1C | inactive | –
CCOc1ccc(-n2c(=S)sc3c(=O)n(-c4ccccc4)c(SC)nc32)cc1 | inactive | –
CC(C)COc1ccc(-c2nn(-c3ccccc3)cc2C(=O)Nc2nccs2)cc1 | inactive | –
Cn1c(N/N=C/c2cccs2)cc(=O)n(C)c1=O | inactive | –
O=C(OCc1ccccc1)C1=NNC2C(=O)N(c3ccccc3)C(=O)C12 (stereo not given) | inactive | –
N#C/C(=C/c1cn(-c2ccccc2)nc1-c1cccc(OCc2ccc(F)cc2)c1)C(=O)NCCCn1ccnc1 | inactive | –
CN(C(=S)NC(=O)c1ccccc1Br)C1CCCCC1 | – | 206% (active)
CC(=O)c1ccc(NC(=S)NC(=O)c2c(Cl)c(C)nn2C)cc1 | inactive | –
O=C(Nc1cccc(-c2nnc(-c3ccco3)o2)c1)c1ccccc1 | inactive | –

Target: Potassium voltage-gated channel subfamily KQT member 1 (Homo sapiens) (UniProt P51787)
Sequence (P51787 whole entry, looked up): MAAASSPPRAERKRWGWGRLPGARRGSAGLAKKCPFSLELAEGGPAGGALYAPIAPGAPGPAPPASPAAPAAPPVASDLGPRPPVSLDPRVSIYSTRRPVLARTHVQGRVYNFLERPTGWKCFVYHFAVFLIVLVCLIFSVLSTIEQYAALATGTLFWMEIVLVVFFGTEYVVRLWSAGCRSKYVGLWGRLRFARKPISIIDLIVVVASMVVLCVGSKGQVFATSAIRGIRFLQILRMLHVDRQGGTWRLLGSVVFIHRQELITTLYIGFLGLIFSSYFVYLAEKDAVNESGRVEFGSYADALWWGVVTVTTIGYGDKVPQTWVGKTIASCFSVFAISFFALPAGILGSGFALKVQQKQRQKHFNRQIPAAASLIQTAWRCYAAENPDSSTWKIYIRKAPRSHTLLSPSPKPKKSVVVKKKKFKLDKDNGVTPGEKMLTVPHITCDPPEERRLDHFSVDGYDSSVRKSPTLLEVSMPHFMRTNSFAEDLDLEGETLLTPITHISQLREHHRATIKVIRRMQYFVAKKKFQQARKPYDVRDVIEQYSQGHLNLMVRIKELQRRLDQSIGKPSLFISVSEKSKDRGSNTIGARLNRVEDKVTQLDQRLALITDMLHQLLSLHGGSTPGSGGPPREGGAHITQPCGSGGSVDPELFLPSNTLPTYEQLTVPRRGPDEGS
Test: enhancement of KCNQ1 channel thallium flux – FluxOR thallium flux, CHO cells, duplicates, confirmation (AID 493007;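 active = potentiation averaged over duplicate wells exceeding buffer-only control mean by more than 3 SD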;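 for outcome: cells depolarized by a potassium plus thallium sulfate stimulus after compound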)
Settings: KCNQ1 cell line, FluxOR thallium flux fluorescence, at 10 µM; active compounds read high, % of reference activator effect, buffer zero
Summary of the method: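 Material: KCNQ1-expressing CHO cell line; Incubation: FluxOR dye loading 90 min, compound exposure 20 min, room temperature; Detection: FluxOR Tl+ flux fluorescence, 10 s baseline plus 110 s recording; Read-out: percent activation between buffer and R-L3 responses; Control set: buffer-only wells as 0% and R-L3 activator as 100%; Replication: duplicate wells per compound.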

Structure (SMILES) | outcome | potentiation
O=C(c1ccc(COc2c(F)c(F)cc(F)c2F)o1)N1CCN(c2ccc(Cl)cc2)CC1 | inactive | –
S=c1[nH]nc(-c2ccccc2)n1/N=C/c1ccc(-c2ccccc2Cl)o1 | inactive | –
CCc1ccc(C2c3[nH]c4ccccc4c3CCN2C(=O)CN2CCN(CC)CC2)cc1 (stereo not given) | inactive | –
O=[N+]([O-])c1ccc(C(O)C(CO)NC(=S)Nc2ccccc2)cc1 (stereo not given) | inactive | –
O=C(NC(=S)NC1CCCc2ccccc21)c1ccc(F)cc1 (stereo not given) | – | 19.5% (active)
COc1cccc(CN2CCN(Cc3cc4ccccc4[nH]3)CC2CCO)c1 (stereo not given) | – | 20% (active)
O=C(NC(=S)Nc1nc2c(ccc3ccccc32)s1)c1cccs1 | – | 81% (active)
N=C1/C(=C\c2ccc(-c3cccc(Cl)c3)o2)C(=O)N=C2SC=C(c3ccccc3)N12 | – | 29% (active)
Cc1ccc(-c2nn(-c3ccccc3)cc2/C=N/n2c(-c3cccs3)n[nH]c2=S)cc1 | – | 23% (active)
CC(C)(C)c1ccc(CN2N=Nc3ccccc3S2(=O)=O)cc1 | inactive | –
Cc1cccc(-n2c(=S)[nH]c3c(oc4ccccc43)c2=O)c1 | inactive | –
O=C(c1nnsc1S(=O)c1ccc(Cl)cc1)N1CCOCC1 (stereo not given) | – | 17.5% (active)
O=C(NNc1c2ccccc2nc2ccccc12)c1ccccc1Cl | inactive | –
CN(C)CCCNc1cc(-c2ccccc2)nc2cc(-c3cccc(F)c3)nn12 | – | 57% (active)
COc1cccc(NC(=O)CSCc2cc(=O)n3ccsc3n2)c1 | inactive | –
Cc1ccc(/C=C2\SC(=S)N(NS(=O)(=O)c3ccc(C)cc3)C2=O)cc1 | – | 25.5% (active)
COc1ccc(/C=C(\NC(=O)c2cccs2)C(=O)N2CCOCC2)cc1OC | – | 29.5% (active)
NC(=O)c1ccc(N2CCNC(=O)C2)c([N+](=O)[O-])c1 | inactive | –

Structure (SMILES) | outcome | potentiation
CCOC(=O)CS(=O)(=O)c1nc(-c2ccc(F)cc2)cc(C(F)(F)F)n1 | inactive | –
CCOc1ccccc1NC1=C(Cl)C(=O)N(c2ccccc2)C1=O | inactive | –
C/C(=N\OCC(=O)Nc1ccc(OC(F)(F)F)cc1)c1ccc2c(c1)OCCO2 | inactive | –
COc1ccc(OC)c(Nc2cc3ccccc3c(=O)[nH]2)c1 | inactive | –
CC1(c2ccc(OC(F)F)cc2)NC(=O)N(CC(=O)Nc2ccccc2)C1=O (stereo not given) | inactive | –
COCC(=O)Nc1nnc(SCC(=O)N2C(C)CCCC2C)s1 (stereo not given) | inactive | –
COc1ccc(C2c3ccc4ccccc4c3Oc3ncn(CCCO)c(=N)c32)cc1OC (stereo not given) | inactive | –
CCS(=O)(=O)N1Cc2ccccc2CC1C(=O)Nc1cccc(S(=O)(=O)N(C)C)c1 (stereo not given) | inactive | –
CCOC(=O)c1sc(NC(=O)c2ccccc2C(=O)O)c(C(=O)OCC)c1C | inactive | –
CCOc1ccc(-n2c(=S)sc3c(=O)n(-c4ccccc4)c(SC)nc32)cc1 | inactive | –
CC(C)COc1ccc(-c2nn(-c3ccccc3)cc2C(=O)Nc2nccs2)cc1 | inactive | –
Cn1c(N/N=C/c2cccs2)cc(=O)n(C)c1=O | inactive | –
O=C(OCc1ccccc1)C1=NNC2C(=O)N(c3ccccc3)C(=O)C12 (stereo not given) | inactive | –
N#C/C(=C/c1cn(-c2ccccc2)nc1-c1cccc(OCc2ccc(F)cc2)c1)C(=O)NCCCn1ccnc1 | inactive | –
CN(C(=S)NC(=O)c1ccccc1Br)C1CCCCC1 | – | 44% (active)
CC(=O)c1ccc(NC(=S)NC(=O)c2c(Cl)c(C)nn2C)cc1 | inactive | –
O=C(Nc1cccc(-c2nnc(-c3ccco3)o2)c1)c1ccccc1 | inactive | –
